Source: PubChem (Broad Institute)
Rows were chosen to be rich in hits. Some 2.2% of all compounds tested hit in one or more screens of this group.
FGF22 binding – FGF22 (human) thermal shift binding; Q9HCT0; recombinant FGF22 thermal shift, SYPRO orange fluorescence; percent of sucrose octasulfate shift, DMSO zero; activity (Tm shift, normalised), % at 9.99 µM; 1.5% of 340,000 active; AID 651658;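 active means mean Tm shift, scaled 0 neutral to 100 positive control, at about 1.3% or above, every replicate too, limit read from the data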
Target sequence (Q9HCT0 whole entry, looked up): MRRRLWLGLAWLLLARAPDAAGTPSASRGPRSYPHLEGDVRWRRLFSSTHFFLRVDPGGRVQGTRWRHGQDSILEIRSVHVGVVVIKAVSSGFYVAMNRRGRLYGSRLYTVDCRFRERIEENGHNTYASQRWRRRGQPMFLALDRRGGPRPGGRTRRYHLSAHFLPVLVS
CFTR F508del cor – CFTR F508del correction in bronchial cells | CFBE cells, YFP halide quenching; stimulated with forskolin plus potentiator P3; % fluorescence drop versus neutral controls | 0.36% of 350,000 active | activity (quench increase), % at 7.58 µM;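 active means mean added fluorescence quench of at least 8% versus neutral control, with both replicates also reaching 8%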;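 further: cells transiently co-express mutant CFTR-F508del with the halide-sensitive YFP; corrector assay measuring rescue of mutant channel to the surface after 24 h compound exposure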
dFosB act-1 – activators of mouse delta FosB homodimer; P13346; purified delta FosB, TAMRA-CDK5 oligo fluorescence polarization; percent of positive-control signal above neutral wells; activation, % at 25 µM; 0.99% of 340,000 active;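 active means mean activation above about 17%, with every replicate also reaching it, limit read from the data, passing the limit was not always enough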
S100A4 inh HTS – inhibitors of human S100A4 binding to myosin IIA peptide; AID 652163; S100A4/TAMRA-MyoIIA peptide fluorescence polarization; 0.14% of 360,000 active; P26447; inhibition, % at 10.7 µM;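 active means mean inhibition of at least 70% across replicates, with every replicate also reaching that level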
Target sequence (P26447 whole entry, looked up): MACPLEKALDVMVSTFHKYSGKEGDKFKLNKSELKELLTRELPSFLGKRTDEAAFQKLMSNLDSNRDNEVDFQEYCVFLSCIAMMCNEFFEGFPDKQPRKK
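Material: S100A4 monomer (human). Medium: Calcium-containing HEPES buffer, pH 7.2. Probe or stimulus: labelled myosin peptide probe, 5 nM. Compound dosing: one concentration per compound. Timing: polarization read 5 min after assay mix addition, stable 5–60 min. Benchmarks: DMSO as neutral control, TFP as positive control.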
dFosB act-2 – activators of mouse delta FosB homodimer DNA binding. shares compounds with dFosB act-1. purified delta FosB, TAMRA-CDK5 oligo fluorescence polarization; normalised: neutral wells 0, positive control 100. activation, % at 24.9 µM. 2,400 tested, under 10 active;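 active means highest replicate activation at or above 34% and every replicate reaching that threshold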;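 further: higher polarization means more probe DNA bound by delta FosB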
Numbers without * were called inactive; · = no result given.

SMILES	FGF22 binding	CFTR F508del cor	dFosB act-1	S100A4 inh HTS	dFosB act-2
O=c1[nH]c(SCc2nc3c(cnn3-c3ccccc3)c(=O)[nH]2)nc2ccccc12	·	·	43.7*	·	4.0
O=C(Cn1nnc(-c2ccccc2Cl)n1)N/N=C/c1ccc2c(c1)OCO2	·	·	23.6*	·	-1.0
CSc1nc(C(=O)N2CCc3c([nH]c4ccccc34)C2c2ccccn2)cs1 (configuration not stated)	-0.2	2.4	-18.6	-4.1	·
OCCNc1nc(Nc2ccc(O)cc2)nc2ccccc12	-0.5	-1.3	19.4*	-4.3	3.5
CNC[C@@H]1Oc2cc(C#CCN(C)C)ccc2S(=O)(=O)N([C@H](C)CO)C[C@H]1C	-0.2	-1.2	·	5.3	·
Cc1ccc(-c2nnn(CC(=O)N(Cc3ccccc3)C(C(=O)NC3CCCC3)c3ccncc3)n2)o1 (configuration not stated)	0.0	1.6	33.4*	-9.1	0.0
O=C(C[C@@H]1C[C@@H]2c3cc(NC(=O)CC4CC4)ccc3O[C@@H]2[C@@H](CO)O1)NCc1ccc(-c2ccccc2)cc1	0.4	0.7	·	2.7	·
C[C@@H]1CN([C@H](C)CO)C(=O)c2cc(NC(=O)CCN3CCOCC3)ccc2O[C@@H]1CN(C)Cc1ccc(Cl)c(Cl)c1	-0.2	0.7	·	-2.3	·
O=C(CCN1CCCCC1)N[C@H]1CC[C@H](CCNS(=O)(=O)c2ccc(Cl)cc2)O[C@H]1CO	0.7	-0.9	·	2.4	·
COC(=O)c1ccc(C2C(Oc3ccc(OC)cc3)C(=O)N2CCc2ccc(F)cc2)cc1 (configuration not stated)	·	·	23.2*	·	-0.6
COc1cc2c3nnc(-c4ccc(F)cc4)c-3cn(Cc3ccc(F)cc3)c2cc1OC	-0.3	1.7	36.6*	-3.8	-9.3
CCCN(C)C[C@@H]1Oc2ncc(Br)cc2C(=O)N([C@@H](C)CO)C[C@@H]1C	0.4	1.0	·	2.0	·
COc1cc(C)c(C(=O)Oc2cc(C)c(C(=O)O)c(O)c2)c(O)c1	1.3	2.9	3.3	-5.4	·
Cc1c(NC(=O)Cc2ccccc2)cccc1C(=O)NN1C(=O)c2ccccc2C1=O	0.1	·	23.1*	-0.8	8.7
C[C@H](CO)N1C[C@H](C)[C@H](CN(C)C(=O)CC2CC2)Oc2ncc(C#CC3CC3)cc2C1=O	0.0	4.5	·	11.1	·
Cc1ccc(C(=O)N/C(=C\c2cccc([N+](=O)[O-])c2)C(=O)Nc2cccc(C(=O)O)c2)cc1	-0.1	0.0	-8.3	-7.6	·
COc1ccc2sc(/C=C/c3ccccc3O)[n+](C)c2c1	·	0.7	65.1*	-10.5	8.2
O=C(O)c1ccccc1OC(C(=O)Nc1cc(Cl)cc(Cl)c1)c1ccccc1 (configuration not stated)	-0.1	1.3	35.8*	-4.0	0.3
C[C@@H]1CCCCO[C@@H](CN(C)S(=O)(=O)c2cccs2)[C@H](C)CN([C@H](C)CO)C(=O)c2cc(NS(=O)(=O)c3cccs3)ccc2O1	-0.4	1.0	·	-1.6	·
COc1ccc2nc(NC(=O)c3cccc(-c4cc5ccccc5oc4=O)c3)sc2c1	·	·	43.9*	·	0.4
COc1ccc(NC(=O)N(C)C[C@@H]2Oc3c(NS(=O)(=O)c4ccc(C)cc4)cccc3C(=O)N([C@@H](C)CO)C[C@H]2C)cc1	-0.5	-2.0	·	8.4	·
O=C(NC1CCN(Cc2ccccc2)C1)c1cccc(S(=O)(=O)N2CCOCC2)c1 (configuration not stated)	-0.2	0.9	-10.8	-3.2	·
C=CCNC(=O)/C(C#N)=C/c1ccc(C(=O)O)cc1	0.4	0.6	4.4	-0.4	·
COc1ccc(NC(=O)CSc2nc(N)c(NC(=O)c3ccccc3F)c(=O)[nH]2)cc1	0.0	-3.6	3.7	-0.2	·
CCOc1ccc(-n2c(SCC(=O)N3CCc4ccccc43)nnc2-c2c[nH]c3ccccc23)cc1	0.2	-2.2	27.2*	4.0	3.7
SMILES	FGF22 binding	CFTR F508del cor	dFosB act-1	S100A4 inh HTS	dFosB act-2
O=S(=O)(N[C@H]1CC[C@H](CCn2cc(C3(O)CCCC3)nn2)O[C@H]1CO)c1ccccc1	0.0	-1.8	·	-12.9	·
Cc1ccc(C(=O)OCC(=O)Nc2cc(F)ccc2F)cc1NC(=O)c1ccco1	·	·	31.6*	·	8.2
COc1cc(OC)cc(-n2nnnc2SCC(=O)Nc2ccc(C(C)=O)cc2)c1	·	·	37.4*	·	-7.1
Cc1cc(N/N=C/c2cccc(Cl)c2)nc(NCc2ccccc2)n1	·	·	41.0*	·	2.5
Cc1c(NC(=O)COC(=O)c2cc(-c3cccc4ccccc34)nc3ccccc23)c(=O)n(-c2ccccc2)n1C	·	·	-9.6	·	·
Cc1ccc(SCc2nc3ccccc3n2CC(=O)Nc2c(C)cccc2C)cc1	·	·	32.2*	·	0.4
